The results in this text go back to ChEMBL document CHEMBL1137269, “Identification of substituted 4-aminopiperidines and 3-aminopyrrolidines as potent MCH-R1 antagonists for the treatment of obesity” (Bioorg Med Chem Lett, 2006).

pIC50, pKi: −log10 of the molar value.

T1 sequence (Q99705 whole entry): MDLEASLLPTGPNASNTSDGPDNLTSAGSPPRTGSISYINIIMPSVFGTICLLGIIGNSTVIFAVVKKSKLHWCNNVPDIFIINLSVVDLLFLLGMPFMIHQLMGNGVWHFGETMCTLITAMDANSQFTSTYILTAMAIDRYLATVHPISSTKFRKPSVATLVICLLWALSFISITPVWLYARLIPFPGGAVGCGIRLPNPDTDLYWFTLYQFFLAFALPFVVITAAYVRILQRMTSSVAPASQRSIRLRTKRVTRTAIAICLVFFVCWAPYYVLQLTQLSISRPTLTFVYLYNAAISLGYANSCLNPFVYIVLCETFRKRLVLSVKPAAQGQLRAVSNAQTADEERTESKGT

For the first test, the target named is T1, Melanin-concentrating hormone receptor 1 (Homo sapiens, UniProt Q99705). Kind of test: Binding activity against human MCH-R1. The procedure, abridged:
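Whole-cell competition binding in HEK-293 cells overexpressing MCH-R1 (SLC-1). Cells were incubated with varying compound concentrations plus 25 nM europium-labelled MCH, then washed free of unbound label, and residual bound europium-MCH was quantified. Non-specific binding was defined with unlabelled MCH. Values are means of at least two experiments unless indicated otherwise.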
For `COc1cc(C(=O)NC2CCN(Cc3ccc4ccccc4c3)CC2)ccc1F`, the pKi is 7.89.
Take `COc1cc(OC)cc(C(=O)NC2CCN(Cc3ccccc3)CC2)c1`: the negative-log Ki (pKi) was 6.52.
On to `COc1cc(OC)cc(C(=O)NC2CCN(CC3CCc4ccccc4C3)CC2)c1` (centres undefined), for which the negative logarithm of the Ki (pKi) is 6.87.
On the same count and under the same terms, the same measure for `COc1cc(OC)cc(C(=O)N[C@@H]2CCN(Cc3ccc4ccccc4c3)C2)c1`: 8.15.
Compound `CCOc1cc(OCC)cc(C(=O)NC2CCN(Cc3ccc4ccccc4c3)CC2)c1` gave a pKi of 7.25.
As for `COc1cc(OC)cc(C(=O)NC2CCN(Cc3cc4ccccc4n3C)CC2)c1`, the negative logarithm of the Ki (pKi) was 6.85.
Take `CN(C)c1cccc(C(=O)NC2CCN(Cc3ccc4ccccc4c3)CC2)c1`: the pKi is 6.90.
Turning to `COc1cc(C(=O)N[C@@H]2CCN(Cc3ccc4ccccc4c3)C2)ccc1F`, the pKi was 7.21.
The same measure, in the same setting: to `COc1cc(OC)cc(C(=O)N[C@@H]2CCN(C(C)/C=C/c3ccccc3)C2)c1` (some centres undefined) belongs 7.64; to `COc1cc(OC)cc(C(=O)NC2CCN(Cc3ccc(Cl)c(Cl)c3)CC2)c1`, 6.69; to `COc1cc(OC)cc(C(=O)N[C@@H]2CCN(Cc3ccc4ccccc4c3)C[C@H]2C)c1`, 6.88.
Turning to `COc1cc(C(=O)NC2CCN(Cc3ccc4ccccc4c3)CC2)cc(OC)c1OC`, the negative logarithm of the Ki (pKi) is 6.54.
Compound `O=C(NCc1ccc(F)c(F)c1)[C@@H]1[C@@H]2CN(Cc3ccc4ccccc4c3)C[C@@H]21` gave a pKi of under 4.00.
Take `COc1cc(OC)cc(C(=O)NC2CCN(Cc3ccc4cc(OC)ccc4c3)CC2)c1`: the pKi is 7.00.
In turn, `COc1cc(OC)cc(C(=O)NC2CCN(CC[C@H](O)c3ccccc3)CC2)c1` showed a negative logarithm of the Ki (pKi) of 6.30.
`O=C(NC1CCN(Cc2ccc3ccccc3c2)CC1)c1ccccc1` had a pKi of 6.46.
Consider `O=C(NCc1ccc(F)c(F)c1)[C@H]1[C@@H]2CN(Cc3ccc4ccccc4c3)C[C@@H]21`, for which the pKi is 7.40.
`COc1cc(OC)cc(C(=O)N[C@@H]2CCN(C(C)c3ccc4ccccc4c3)C2)c1` (some centres undefined) had a negative logarithm of the Ki (pKi) of 7.92.
Regarding `COc1cc(OC)cc(C(=O)NCCCNCc2ccc3ccccc3c2)c1`, the pKi is under 4.00.
`COc1cc(OC)cc(C(=O)NC2CCN(C/C=C/c3ccccc3)CC2)c1` gave a negative-log Ki (pKi) of 7.92.
`O=C(NC1CCN(Cc2ccc3ccccc3c2)CC1)c1ccc(F)cc1` gave a pKi of 7.44.
Compound `O=C(NC1CCN(Cc2ccc3ccccc3c2)CC1)c1ccc(Cl)cc1` showed a negative logarithm of the Ki (pKi) of 6.63.
`O=C(NC1CCN(Cc2ccc3cc(F)ccc3c2)CC1)c1ccccc1` showed a pKi of 6.90.
As to `COc1cc(OC)cc(C(=O)NC2CC(C)(C)N(Cc3ccc4ccccc4c3)C(C)(C)C2)c1`, the negative-log Ki (pKi) was under 4.00.
`O=C(NC1CCN(Cc2ccc3ccccc3c2)CC1)c1cccc(O)c1` gave a pKi of 6.24.
`O=C(NC1CCN(Cc2ccc3ccccc3c2)CC1)c1ccc(F)c(F)c1`: the pKi is 7.74.
For `COc1ccc(C(=O)NC2CCN(Cc3ccc4ccccc4c3)CC2)cc1OC`, the pKi was 6.00.
Still for that read-out and setting: to `COc1cc(OC)cc(C(=O)N[C@@H]2CCN(Cc3ccc4ccccc4c3)C[C@@H]2C)c1` belongs 6.77; to `COc1cc(OC)cc(C(=O)N(C)C2CCN(Cc3ccc4ccccc4c3)CC2)c1`, 6.77.
The compound `COc1cc(OC)cc(C(=O)N[C@H]2CCN(Cc3ccc4ccccc4c3)C2)c1` gave a pKi of 6.32.
Compound `COc1cc(OC)cc(C(=O)NC2CCCN(Cc3ccc4ccccc4c3)C2)c1` (centres undefined) gave a negative logarithm of the Ki (pKi) of under 4.00.
As to `COc1cc(OC)cc(C(=O)NC2CCN(Cc3ccc4ccccc4n3)CC2)c1`, the pKi was 6.20.
`O=C(NC1CCN(Cc2ccc3ccccc3c2)CC1)c1cc(F)c(F)c(F)c1`: the pKi was 8.05.
The same measure, in the same setting: the same measure for `COc1cc(OC)cc(C(=O)NC2(C)CCN(Cc3ccc4ccccc4c3)CC2)c1`: 7.07.
On the same count and under the same terms, the same measure for `COc1cc(OC)cc(C(=O)NC2CCN(Cc3ccc4cc(F)ccc4c3)CC2)c1`: 7.49; for `COc1cccc(C(=O)N[C@@H]2CCN(Cc3ccc4ccccc4c3)C2)c1`: 7.17.
Still for that read-out and setting: the same measure for `COc1cc(OC)cc(C(=O)NC2CCN(C(C)c3ccc4ccccc4c3)CC2)c1` (centres undefined): 7.60; for `COc1cc(OC)cc(C(=O)N[C@@H]2CCN(C/C=C/c3ccccc3)C2)c1`: 7.77; for `COc1cc(OC)cc(C(=O)NC2CCN(CCCc3ccccc3)CC2)c1`: under 4.00.
`O=C(NC1CCN(Cc2ccc3ccccc3c2)CC1)c1cc(F)cc(F)c1` gave a negative-log Ki (pKi) of 7.19.
Take `COc1cccc(C(=O)NC2CCN(Cc3ccc4ccccc4c3)CC2)c1`: the negative-log Ki (pKi) was 7.54.
Same read-out and setting: to `COc1cc(OC)cc(C(=O)N[C@@H]2CCN(Cc3ccccc3)C2)c1` belongs 5.09; to `COc1cc(OC)cc(C(=O)NC2CCN(Cc3ccc4ccccc4c3)CC2)c1`, 7.57.

The next test deals with T1, Melanin-concentrating hormone receptor 1. In words: Inhibition of MCH-mediated calcium release by CHO cells expressing human MCH-R1. Format: functional, cell-based.
As to `COc1cc(OC)cc(C(=O)N[C@@H]2CCN(Cc3ccc4ccccc4c3)C2)c1`, the negative-log IC50 (pIC50) was 7.74.
For `O=C(NC1CCN(Cc2ccc3ccccc3c2)CC1)c1ccccc1`, the negative logarithm of the IC50 (pIC50) was 6.02.
Regarding `O=C(NC1CCN(Cc2ccc3cc(F)ccc3c2)CC1)c1ccccc1`, the pIC50 was 6.96.
With `O=C(NC1CCN(Cc2ccc3ccccc3c2)CC1)c1ccc(F)c(F)c1`, the pIC50 was 7.28.
With `COc1cc(OC)cc(C(=O)N[C@@H]2CCN(C/C=C/c3ccccc3)C2)c1`, the negative-log IC50 (pIC50) is 7.38.
Take `COc1cc(OC)cc(C(=O)NC2CCN(Cc3ccc4ccccc4c3)CC2)c1`: the pIC50 was 7.21.
